Assay results from ChEMBL document CHEMBL4680252, “Anti-norovirus activity of C7-modified 4-amino-pyrrolo[2,1-f][1,2,4]triazine C-nucleosides” (Eur J Med Chem, 2020).
pEC50, pIC50: −log10 of the molar value.

Assays:
Norovirus [1] = experiment: Antiviral activity against human Norovirus; type: functional
[2] = Cytotoxicity against mouse RAW264.7 cells assessed as reduction in cell viability incubated for 3 days by MTS assay; type: cell-based; conditions: time 3 day
How it was run: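 Uninfected RAW 264.7 cells were exposed for 3 days to the same compound concentrations used in the MNV assay, then MTS read-out. Viability was expressed as % of untreated cells, and CC₅₀ is the concentration that reduced viable cells by 50%.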

[3] = Antiviral activity against murine Norovirus infected in mouse RAW264.7 cells assessed as reduction in virus-induced cytopathic effect incubated for 72 hrs by MTS assay; type: functional, cell-based; conditions: RAW264.7, 72 h
How it was run: (§1)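 RAW 264.7 cells (1 × 10⁴/well) infected with MNV-1.CW1 at MOI 0.001 alongside a compound dilution series (0.023–50 or 100 µg/mL; 8 concentrations). Incubated 3 days until CPE was complete in untreated infected wells. MTS/PMS added, OD read at 498 nm after 2 h. %CPE reduction taken against uninfected and infected untreated controls; EC₅₀ is 50% protection from CPE.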

[4] = Selectivity index, ratio of CC50 for mouse RAW264.7 cells to EC50 for antiviral activity against murine Norovirus infected in mouse RAW264.7 cells; type: toxicity, cell-based; conditions: read-out: Ratio CC50/EC50
How it was run: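 Ratio of CC₅₀ (MTS, uninfected RAW 264.7, 3 days) to EC₅₀ (MNV CPE-reduction MTS assay in RAW 264.7, 3 days), calculated as CC₅₀/EC₅₀.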

Norovirus [5] = experiment: Antiviral activity against human Norovirus GI.1 infected in human HGT-1 cells assessed as reduction in virus replication incubated for 72 hrs by qRT-PCR analysis; type: functional, cell-based; conditions: GI.1, HGT-1, 72 h
How it was run: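 HGT-1 cells stably carrying the GI.1 HuNoV replicon were seeded at 5,000/well in complete DMEM without G418. Serial compound dilutions were added after 24 h, followed by 72 h incubation and a PBS wash. Intracellular replicon RNA was quantified by qRT-PCR, normalised to β-actin by the Pfaffl method with per-run efficiencies. EC₅₀ is 50% reduction of relative replicon RNA.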

[6] = Inhibition of recombinant Norovirus GII.4 C-terminal His6-tagged RNA-dependent RNA polymerase in Escherichia coli assessed as decrease in GTP incorporation incubated for 10 mins by scintillation counting method
[7] = Antiviral activity against murine Norovirus GV.1 infected in mouse RAW264.7 cells assessed as reduction in plaque formation incubated for 48 hrs by qRT-PCR analysis; type: functional, cell-based; conditions: GV.1, RAW264.7, 48 h
[8] = Inhibition of human Norovirus RNA-dependent RNA polymerase assessed as decrease in GTP incorporation incubated for 10 mins by scintillation counting method
[9] = Inhibition of mouse Norovirus RNA-dependent RNA polymerase assessed as decrease in GTP incorporation incubated for 10 mins by scintillation counting method
[10] = Antiviral activity against murine Norovirus infected in mouse RAW264.7 cells assessed as reduction in virus-induced cytopathic effect incubated for 3 days by MTS assay; type: functional, cell-based; conditions: RAW264.7, 72 h; how it was run: as §1
Norovirus [11] = experiment: Antiviral activity against human Norovirus infected in BJAB cells assessed as reduction in viral replication incubated for 3 days by qRT-PCR analysi; type: functional, cell-based; conditions: 72 h

With C[C@@]1(F)[C@H](O)[C@@H](CO)O[C@H]1n1ccc(N)nc1=O as the molecule, how does the pEC50 (Norovirus [1]) read?
Its pEC50 is 5.49.

Which CC50 at 72 h [2] does the source give for Nc1ncnn2c([C@H]3O[C@@H](CO)[C@H](O)[C@@H]3O)cc(Cl)c12 here?
The CC50 at 72 h was > 100 µM.

And the pEC50 [3]?
The pEC50 was < 4.00.

For Nc1ncnn2c([C@H]3O[C@@H](CO)[C@H](O)[C@@H]3O)ccc12, which CC50 at 72 h [2] is on record?
Its CC50 at 72 h is > 100 µM.

And the pEC50 [3]?
Its pEC50 is < 4.00.

With NC(=O)c1ncn([C@@H]2O[C@H](CO)[C@@H](O)[C@H]2O)n1 [RIBAVIRIN] as the molecule, how does the pEC50 (Norovirus [1]) read?
The pEC50 was 4.37.

Which CC50 at 72 h [2] does the source give for C[C@H](NP(=O)(N[C@@H](C)C(=O)OCc1ccccc1)OC[C@H]1O[C@@H](c2cc(Cl)c3c(N)ncnn23)[C@H](O)[C@@H]1O)C(=O)OCc1ccccc1 here?
The CC50 at 72 h was > 10 µM.

What about the pEC50 [3] of the same molecule?
The pEC50 was < 5.00.

What does the source list for Nc1ncnn2c([C@@H]3O[C@H](CO)[C@@H](O)[C@H]3O)cc(Cl)c12?
CC50 at 72 h [2]: > 0.01 µM; pEC50 [3]: 8.15; selectivity ratio [4]: > 1; pEC50 (Norovirus [5]): < 5.00

Which results are given for C[C@@]1(O)[C@H](O)[C@@H](CO)O[C@H]1c1ccc2c(N)ncnn12?
CC50 at 72 h [2]: 23.7 µM; pEC50 [3]: 4.95; selectivity ratio [4]: 2

With C[C@@]1(O)[C@H](O)[C@@H](CO)O[C@H]1c1cc(Cl)c2c(N)ncnn12 as the molecule, how does the CC50 at 72 h [2] read?
Its CC50 at 72 h is 4.78 µM.

What about the pEC50 [3] of the same molecule?
The pEC50 was < 5.40.

What does the source list for O=C(O)c1[nH]nnc1-c1ccccc1?
pIC50 [6]: 5.04; pEC50 [7]: 4.46

With O=C(Nc1cccc(C(=O)Nc2ccc(S(=O)(=O)O)c3cc(S(=O)(=O)O)cc(S(=O)(=O)O)c23)c1)Nc1cccc(C(=O)Nc2ccc(S(=O)(=O)O)c3cc(S(=O)(=O)O)cc(S(=O)(=O)O)c23)c1 as the molecule, how does the pIC50 [8] read?
The pIC50 was 7.15.

What about the pIC50 [9] of the same molecule?
The pIC50 was 6.70.

With Nc1ncnn2c([C@@H]3O[C@H](CO)[C@@H](O)[C@H]3O)ccc12 as the molecule, how does the CC50 at 72 h [2] read?
Its CC50 at 72 h is 0.14 µM.

And the pEC50 [3]?
The pEC50 was 8.15.

And the selectivity ratio [4]?
The selectivity ratio was 20.

And the pEC50 (Norovirus [5])?
Its pEC50 is 7.82.

Which results are given for Nc1ncnn2c([C@@H]3O[C@H](CO)[C@@H](O)[C@H]3O)cc(Br)c12?
CC50 at 72 h [2]: 0.45 µM; pEC50 [3]: 7.62; selectivity ratio [4]: 19; pEC50 (Norovirus [5]): < 5.00

Which results are given for Cc1nc(-c2ccccc2)sc1C(=O)Nc1sc2c(c1C#N)CCC2?
pIC50 [6]: 5.30; pEC50 [7]: 5.32

With Cc1ccc(C(=O)Nc2ccc(S(=O)(=O)O)c3cc(S(=O)(=O)O)cc(S(=O)(=O)O)c23)cc1NC(=O)c1cccc(NC(=O)Nc2cccc(C(=O)Nc3cc(C(=O)Nc4ccc(S(=O)(=O)O)c5cc(S(=O)(=O)O)cc(S(=O)(=O)O)c45)ccc3C)c2)c1 [SURAMIN] as the molecule, how does the pIC50 [8] read?
The pIC50 was 7.60.

And the pIC50 [9]?
Its pIC50 is 7.15.

For Nc1ncnc2c1c(Cl)cn2[C@@H]1O[C@H](CO)[C@@H](O)[C@H]1O, which CC50 at 72 h [2] is on record?
Its CC50 at 72 h is 2.53 µM.

What about the pEC50 [3] of the same molecule?
Its pEC50 is < 5.70.

With C[C@@]1(O)[C@H](O)[C@@H](CO)O[C@H]1n1ccc(N)nc1=O as the molecule, how does the pEC50 (Norovirus [1]) read?
The pEC50 was 5.09.

What about the pEC50 [10] of the same molecule?
Its pEC50 is 5.70.

And the pEC50 (Norovirus [11])?
Its pEC50 is 6.52.

For Nc1ncnn2c([C@@H]3O[C@H](CO)[C@@H](O)[C@H]3O)cc(I)c12, which CC50 at 72 h [2] is on record?
Its CC50 at 72 h is 0.78 µM.

And the pEC50 [3]?
The pEC50 was 7.46.

And the selectivity ratio [4]?
The selectivity ratio was 22.

And the pEC50 (Norovirus [5])?
Its pEC50 is < 5.00.
